Published values of several laboratories.
Lines come from different studies, so protocols differ.
Target: SRSF protein kinase 1 (SRPK1, Homo sapiens, UniProt Q96SB4)

Cn1cncc1[C@](O)(COc1ccc(C#N)cc1-c1ccc(OC(F)(F)F)cc1)c1ccc(C#N)cc1 — remaining binding (cell-free assay; competition with immobilised ligand; 1 µM): 70%
COc1cc(Nc2ncc(F)c(Nc3ccc4c(n3)NC(=O)C(C)(C)O4)n2)cc(OC)c1OC — inhibition (binding; 10 µM): 87%
Cn1cc(-c2cc(F)cc(N3CCn4c(cc5c4CCCC5)C3=O)c2CO)cc(Nc2ccc(N3CCN(C4COC4)CC3)cn2)c1=O — inhibition (enzyme activity; inhibitor; 0.1 µM): 14%
COc1ncccc1-c1cnn2ccc(N3CCN(C(=O)OC(C)C)CC3)nc12 — remaining binding (binding; competition with immobilised ligand; 1 µM): 19%
C#Cc1n[nH]c2c(-c3cn([C@@H](C)c4ccccn4)c(=O)[nH]c3=O)cc(F)cc12 — inhibition (enzyme activity; inhibitor; 0.1 µM): 3.3%
CC(C)(C)c1cc(C=C(C#N)C#N)cc(Br)c1O — remaining activity (enzyme activity; inhibitor; 0.5 µM): 101%
C#Cc1n[nH]c2c(-c3cn([C@@H](C)c4ccccc4)c(=O)[nH]c3=O)cc(F)cc12 — inhibition (enzyme activity; inhibitor; 0.1 µM): 3.1%
O=c1[nH]c2ccccc2n1C1CCN(Cc2ccc(-c3[nH]c4cc5ncnc5cc4nc3-c3ccccc3)cc2)CC1 — remaining signal (cell-free assay; 0.5 µM): 106%
Cc1nn(C)cc1-c1nc2c(N3CCN(Cc4ccc(Cl)cc4)CC3)c(Cl)cnc2[nH]1 — remaining binding (binding; competition with immobilised ligand; 1 µM): 7.8%
Cn1cc(-c2cccc(N3CCc4c(sc5c4CC(C)(C)C5)C3=O)c2CO)cc(Nc2ccncn2)c1=O — inhibition (enzyme activity; inhibitor; 1 µM): 5%
